The values below come from ChEMBL document CHEMBL1137220, “2-(2-(dimethylaminomethyl)phenoxy)-5-iodophenylamine: an improved serotonin transporter imaging agent” (J Med Chem, 2004).

Assay [1] deals with Sodium-dependent serotonin transporter (Homo sapiens, UniProt P31645). Nature of the assay: Binding affinity for serotonin transporter expressed in […] cells. It counts as cell-based. In outline:
(§1)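 Membranes from confluent pig kidney LLC-PK₁ cells stably expressing the respective transporter, homogenized and pelleted, 30–40 μg protein. Incubated with 0.4 nM [¹²⁵I]IPT or [¹²⁵I]IDAM and 8–10 competitor concentrations (10⁻¹⁰ to 10⁻⁵ M) in 50 mM Tris-HCl pH 7.4, 120 mM NaCl, 0.1% BSA, 1 h at room temperature. Nonspecific binding was defined with 10 μM CFT for IPT and 1 μM IDAM for IDAM. Filtration, gamma counting, nonlinear regression for Ki.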

In assay [2] the target is Sodium-dependent dopamine transporter (Homo sapiens, UniProt Q01959). The assay can be described thus: Binding affinity for dopamine transporter expressed in […] cells. It counts as cell-based. In outline:
as §1

Sequence of Sodium-dependent dopamine transporter (Q01959 whole entry): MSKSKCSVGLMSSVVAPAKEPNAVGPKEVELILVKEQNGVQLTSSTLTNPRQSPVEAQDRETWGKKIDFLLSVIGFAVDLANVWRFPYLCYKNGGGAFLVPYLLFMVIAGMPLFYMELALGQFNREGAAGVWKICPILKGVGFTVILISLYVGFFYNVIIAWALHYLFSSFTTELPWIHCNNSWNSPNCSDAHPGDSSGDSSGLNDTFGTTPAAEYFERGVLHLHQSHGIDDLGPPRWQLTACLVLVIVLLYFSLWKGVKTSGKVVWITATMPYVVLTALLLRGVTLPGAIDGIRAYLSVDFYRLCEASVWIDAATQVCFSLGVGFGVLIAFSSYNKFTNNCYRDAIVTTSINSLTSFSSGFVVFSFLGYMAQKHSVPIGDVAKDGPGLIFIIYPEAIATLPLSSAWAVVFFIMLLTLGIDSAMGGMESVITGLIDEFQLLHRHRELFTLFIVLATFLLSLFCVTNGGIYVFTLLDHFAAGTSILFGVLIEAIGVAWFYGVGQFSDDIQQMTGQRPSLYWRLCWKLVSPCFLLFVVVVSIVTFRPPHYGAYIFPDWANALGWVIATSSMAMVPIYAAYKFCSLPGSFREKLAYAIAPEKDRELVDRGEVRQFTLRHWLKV
Sequence of Sodium-dependent serotonin transporter (P31645 whole entry): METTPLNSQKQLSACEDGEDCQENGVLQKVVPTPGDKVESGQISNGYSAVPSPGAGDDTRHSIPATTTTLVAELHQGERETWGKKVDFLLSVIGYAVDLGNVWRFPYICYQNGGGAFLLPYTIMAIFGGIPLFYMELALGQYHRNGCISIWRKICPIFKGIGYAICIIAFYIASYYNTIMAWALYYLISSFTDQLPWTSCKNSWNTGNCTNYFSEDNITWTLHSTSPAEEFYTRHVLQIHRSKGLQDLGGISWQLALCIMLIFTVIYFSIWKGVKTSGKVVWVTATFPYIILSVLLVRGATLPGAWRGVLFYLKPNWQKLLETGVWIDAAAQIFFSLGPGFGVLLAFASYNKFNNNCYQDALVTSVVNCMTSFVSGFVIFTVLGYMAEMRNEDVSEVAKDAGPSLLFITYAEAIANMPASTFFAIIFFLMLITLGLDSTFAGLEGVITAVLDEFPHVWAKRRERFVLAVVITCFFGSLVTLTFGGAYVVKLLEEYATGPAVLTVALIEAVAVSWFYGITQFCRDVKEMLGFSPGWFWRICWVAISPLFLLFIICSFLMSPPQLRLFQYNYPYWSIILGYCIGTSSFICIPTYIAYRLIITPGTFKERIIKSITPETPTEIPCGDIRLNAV

Turning to `CN(C)Cc1ccccc1Sc1ccc(I)cc1CO`, the Ki in assay [1] is 0.09 nM; in assay [2] it was above 1000 nM.
Taken in the same sequence, the figures for `CN(C)Cc1ccccc1Oc1ccc(I)cc1CO` were 0.12 nM and above 1000 nM.
Taken in the same sequence, the figures for `CN(C)Cc1ccccc1Cc1ccc(I)cc1N` were 48.6 nM and above 1000 nM.
The like results for `CN(C)Cc1ccccc1Sc1ccc(I)cc1N` were, in that order, 0.01 nM and 840 nM.
In assay [2], `CN(C)Cc1ccccc1Sc1ccc(C#N)cc1N` [DASB] had a Ki above 1000 nM.
For the compound `CNCCC(Oc1ccccc1OC)c1ccccc1` (stereo not given) [NISOXETINE], the Ki in assay [1] was […].
